Data set [1] has as its system Staphylococcus aureus. The data set can be described thus: Antimicrobial activity against methicillin-resistant Staphylococcus aureus OC 8525 infected in SKH1 mouse assessed as log change in bacterial colony forming unit per gram of skin tissue at 100 mg/kg/day, sc (reference value: 0.8 deltalog CFU). The data set is classed as functional. The settings on record: route subcutaneous. The gist of the method: (§1)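 Female hairless immunocompetent SKH1 mice were anaesthetised and injected s.c. with 0.2 ml Cytodex bead inoculum (0.1% vol/vol beads in BHI; 6.7–7.0 log10 CFU/mouse): MSSA OC 4172 in the left flank, MRSA OC 8525 in the right. Drug was given at 1, 3, 25 and 27 h post-infection. At 48 h, flank lesions were excised, weighed and homogenised in saline, then plated on TSA (18 h, 37°C). The value is Δlog CFU/g versus the inoculum, from 5 mice/dose, run twice and pooled.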

The nature of data set [2]: fT>MIC in Staphylococcus aureus Smith OC 4172 infected sc dosed SKH1 mouse at 50 mg/kg, sc administered twice at 1 and 3 hrs after infection. The data set is classed as functional. The settings on record: route subcutaneous.
Data set [3] in a line: fT>MIC in Staphylococcus aureus OC 8525 infected sc dosed SKH1 mouse at 50 mg/kg, sc administered twice at 1 and 3 hrs after infection. The data set is classed as functional. Conditions: route subcutaneous.
A short description of data set [4]: fT>MIC in Pseudomonas aeruginosa OC 4351 infected sc dosed SKH1 mouse at 50 mg/kg, sc administered twice at 1 and 3 hrs after infection. The data set is classed as functional. The settings on record: route subcutaneous.
The nature of data set [5]: fT>MIC in Pseudomonas aeruginosa OC 4354 infected sc dosed SKH1 mouse at 50 mg/kg, sc administered twice at 1 and 3 hrs after infection. The data set is classed as functional. Conditions: route subcutaneous.
Data set [6] in a line: fT>MIC in Staphylococcus aureus OC 4172 infected sc dosed SKH1 mouse administered in 24 hrs dosing interval. The data set is classed as functional. In a few lines:
(§2)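 Plasma levels came from female hairless SKH1 mice given single s.c. doses at the nape 24 h after flank s.c. infection with Cytodex beads. S. aureus work used immunocompetent mice. P. aeruginosa work used mice made neutropenic with cyclophosphamide i.p., 150 mg/kg at day −5 and 100 mg/kg at day −1. Drug assayed by HPLC with diode-array detection. Noncompartmental analysis.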

Data set [7] is described as follows: fT>MIC in Staphylococcus aureus OC 8525 infected sc dosed SKH1 mouse administered in 24 hrs dosing interval. The data set is classed as functional. In a few lines: as §2
A short description of data set [8]: fT>MIC in Pseudomonas aeruginosa OC 4351 infected sc dosed SKH1 mouse administered in 24 hrs dosing interval. It counts as functional.
Data set [9] in a line: fT>MIC in Pseudomonas aeruginosa OC 4354 infected sc dosed SKH1 mouse administered in 24 hrs dosing interval. The data set is classed as functional. The gist of the method: as §2
A short description of data set [10]: Protein binding in mouse plasma. It counts as ADME, cell-free. Conditions: read-out: PPB (converted).
Data set [11] has as its system Staphylococcus aureus. In words: Antimicrobial activity against methicillin-susceptible Staphylococcus aureus OC 4172 assessed as inhibition of growth by broth microdilution method. It counts as functional.
The subject of data set [12] is Staphylococcus aureus. The data set can be described thus: Antimicrobial activity against methicillin-resistant Staphylococcus aureus OC 8525 assessed as inhibition of growth by broth microdilution method. It counts as functional. Background: Dilution methods test growth across graded concentrations, often in twofold steps.
Data set [13] is described as follows: Tmax in immunocompetent SKH1 mouse plasma at 50 mg/kg, sc. The data set is classed as ADME, organism-based. On the set-up: dose 50 mg/kg, route subcutaneous. In a few lines:
(§3)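 Female SKH1 hairless mice, immunocompetent or cyclophosphamide-neutropenic, infected s.c. with MRSA OC 8525 or P. aeruginosa OC 4354 on the Cytodex beads (left flank), sterile beads on the right. Single dose 24 h later: s.c. at the nape, or linezolid 50 mg/kg oral. Plasma and skin (DMSO homogenate) sampled over time, HPLC with diode array.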

For data set [14], the system named is Plasma. In words: fCmax in immunocompetent SKH1 mouse plasma at 50 mg/kg, sc. The data set is classed as ADME, organism-based. More on the design: dose 50 mg/kg, route subcutaneous. Conditions: in vivo. The gist of the method: as §3
The subject of data set [15] is Plasma. The data set can be described thus: fAUC (0-infinity) in immunocompetent SKH1 mouse plasma at 50 mg/kg, sc. More on the design: dose 50 mg/kg, route subcutaneous. The data set is classed as ADME, organism-based. The settings on record: in vivo. The gist of the method: as §3
In data set [16] the test system is Staphylococcus aureus. The data set can be described thus: Antimicrobial activity against methicillin-susceptible Staphylococcus aureus Smith OC 4172 infected in SKH1 mouse assessed as log change in bacterial colony forming unit per gram of skin tissue at 1.6 mg/kg/day, sc (reference value: 1.6 deltalog CFU). The data set is classed as functional. The settings on record: route subcutaneous.

For data set [17], the system named is Staphylococcus aureus. The data set can be described thus: Antimicrobial activity against methicillin-susceptible Staphylococcus aureus Smith OC 4172 infected in SKH1 mouse assessed as log change in bacterial colony forming unit per gram of skin tissue at 6.2 mg/kg/day, sc (reference value: 1.6 deltalog CFU). The settings on record: route subcutaneous. The data set is classed as functional.

The test system of data set [18] is Staphylococcus aureus. In words: Antimicrobial activity against methicillin-susceptible Staphylococcus aureus Smith OC 4172 infected in SKH1 mouse assessed as log change in bacterial colony forming unit per gram of skin tissue at 25 mg/kg/day, sc (reference value: 1.6 deltalog CFU). The data set is classed as functional. Conditions: route subcutaneous. In a few lines: as §1

The test system of data set [19] is Staphylococcus aureus. In words: Antimicrobial activity against methicillin-susceptible Staphylococcus aureus Smith OC 4172 infected in SKH1 mouse assessed as log change in bacterial colony forming unit per gram of skin tissue at 100 mg/kg/day, sc (reference value: 1.6 deltalog CFU). Conditions: route subcutaneous. The data set is classed as functional.
The subject of data set [20] is Staphylococcus aureus. The data set can be described thus: Antimicrobial activity against methicillin-resistant Staphylococcus aureus OC 8525 infected in SKH1 mouse assessed as log change in bacterial colony forming unit per gram of skin tissue at 1.6 mg/kg/day, sc (reference value: 0.8 deltalog CFU). The data set is classed as functional. Conditions: route subcutaneous. The gist of the method:
as §1

The subject of data set [21] is Staphylococcus aureus. The data set can be described thus: Antimicrobial activity against methicillin-resistant Staphylococcus aureus OC 8525 infected in SKH1 mouse assessed as log change in bacterial colony forming unit per gram of skin tissue at 6.2 mg/kg/day, sc (reference value: 0.8 deltalog CFU). It counts as functional. Conditions: route subcutaneous. The gist of the method: as §1

Data set [22] relates to Staphylococcus aureus. In words: Antimicrobial activity against methicillin-resistant Staphylococcus aureus OC 8525 infected in SKH1 mouse assessed as log change in bacterial colony forming unit per gram of skin tissue at 25 mg/kg/day, sc (reference value: 0.8 deltalog CFU). The data set is classed as functional. Conditions: route subcutaneous.

In the case of `Cc1nnc(SCC2=C(C(=O)O)N3C(=O)[C@@H](NC(=O)Cn4cnnn4)[C@H]3SC2)s1` [CEFAZOLIN], the deltalog10CFU in the data set on Staphylococcus aureus [1] was -0.3; in the data set on Staphylococcus aureus [16] it was -0.6; in the data set on Staphylococcus aureus [17] it was 1.6; with Staphylococcus aureus [18], -2; in the data set on Staphylococcus aureus [19] it was -1.7; with Staphylococcus aureus [20], 0.6. For the same compound, the results for the deltalog10CFU in the data set with Staphylococcus aureus [21] and in the data set with Staphylococcus aureus [22] were -1.2 and -1.3, respectively. The “fT>MIC” value worked out at 2.4 h in [2]; 0.3 h in data set [3]; 1.5 h in data set [4]; 0.8 h in data set [5]; 10.2% in [6]; 1.3% in data set [7]. Also, the “fT>MIC” value in [8] amounted to 6.4%; in [9], 3.3%. Moreover, in data set [10], the fraction unbound is 0.19. Further, the MIC (in general, the least concentration at which growth counts as inhibited) with Staphylococcus aureus [11] came to 0.5 µg/mL; with Staphylococcus aureus [12] it was 16 µg/mL. Also, the time of peak concentration (Tmax) (as a rule, the time from dosing to the highest level) in [13] is 7.5 min. Also, in the data set with Plasma [14], the fCmax was 19 µg/mL. In the data set with Plasma [15], this compound yielded a fAUC of 565 µg·min/mL.

For the origin of these results see ChEMBL document CHEMBL1212762, “In vivo activity of ceftobiprole in murine skin infections due to Staphylococcus aureus and Pseudomonas aeruginosa” (Antimicrob Agents Chemother, 2010).
